Data as given in ChEMBL document CHEMBL1127674, “Enhanced brain delivery of an anti-HIV nucleoside 2'-F-ara-ddI by xanthine oxidase mediated biotransformation” (J Med Chem, 1994).

Columns and labels:
[1] = Bioavailability after oral administration of 100 mg/kg of dose in mouse; format: ADME, organism-based; settings: in vivo
Outline: (§1)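 Single-dose pharmacokinetics in female NIH-Swiss mice given the compound in saline, either intragastrically or iv via tail vein over 30 s. Three mice sampled per time point. Serum or brain homogenate assayed by HPLC-UV at 260 nm. AUC calculated by Lagrange polynomial integration. Bioavailability taken as the ratio of oral to iv AUC.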

Mus musculus [2] = assay: Bioavailability in mouse brain after intravenous administration of 105.1 mg/kg of dose; format: ADME, organism-based; settings: in vivo
Mus musculus [3] = assay: Apparent volume of distribution in mice after oral administration of 100 mg/kg of dose; format: ADME, organism-based; set-up: dose 100 mg/kg, route oral; settings: in vivo
Outline: (§2)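 Female NIH-Swiss mice, 24–28 g. Compounds dissolved in physiological saline at 15 mg/mL and given once, either intragastrically or iv via tail vein over 30 s, at 100 or 106.8 mg/kg (equimolar). Three mice per time point, killed by heart puncture under ether. Serum and brain stored at -20 °C. Brain homogenized 1:1 (g:mL) in isotonic phosphate buffer, pH 7.4. Analysis by reversed-phase HPLC with UV at 260 nm and an internal standard. Noncompartmental pharmacokinetics, AUC by Lagrange polynomial integration.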

Mus musculus [4] = assay: Apparent clearance in mice after intravenous administration of 105.1 mg/kg of dose; format: ADME, organism-based; set-up: dose 105.1 mg/kg, route intravenous; settings: in vivo
[5] = Half-life in mouse serum after intravenous administration of 100 mg/kg of dose
[6] = Half-life in mouse serum after oral administration of 100 mg/kg of dose; format: ADME, organism-based; set-up: dose 100 mg/kg, route oral; outline: as §2
Mus musculus [7] = assay: Bioavailability in mouse brain after oral administration of 100 mg/kg of dose; format: ADME, organism-based; settings: in vivo; outline: as §1
Mus musculus [8] = assay: Bioavailability in mouse serum after oral administration of 100 mg/kg of dose; format: ADME, organism-based; settings: in vivo
Mus musculus [9] = assay: Bioavailability in mouse serum after intravenous administration of 105.1 mg/kg of dose; format: ADME, organism-based; settings: in vivo
[10] = Apparent volume of distribution in mice after intravenous administration of 105.1 mg/kg of dose; format: ADME, organism-based; set-up: dose 105.1 mg/kg, route intravenous; settings: mouse, in vivo, read-out: Vss
[11] = Half-life in mouse brain after intravenous administration of 100 mg/kg of dose
Mus musculus [12] = assay: Apparent clearance in mice after oral administration of 100 mg/kg of dose; format: ADME, organism-based; set-up: dose 100 mg/kg, route oral; settings: in vivo; outline: as §2
[13] = Half-life in mouse brain after oral administration of 100 mg/kg of dose; format: ADME, organism-based; set-up: dose 100 mg/kg, route oral; outline: as §2
Mus musculus [14] = assay: Bioavailability in mouse serum after intravenous administration of equimolar doses of ( 2'F-ara-ddI + 2'F-ara-ddP); format: ADME, organism-based; settings: in vivo
Mus musculus [15] = assay: Bioavailability in mouse brain after oral administration of equimolar doses of ( 2'F-ara-ddI + 2'F-ara-ddP); format: ADME, organism-based; settings: in vivo; outline: as §1
[16] = Evaluated for the maximum serum concentration administered at 1 hour in mice; format: ADME, organism-based; settings: mouse
Outline: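 Serum drug level in female NIH-Swiss mice after a single intragastric dose in saline, 100 mg/kg for the prodrug or an equimolar dose for the parent. Blood drawn by heart puncture under ether, three mice per time point. Serum analyzed by reversed-phase HPLC with UV at 260 nm; detection limit 50–100 ng/mL. Peak concentration read from the concentration–time profile and given as mean ± SD.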

Mus musculus [17] = assay: Bioavailability in mouse serum after oral administration of equimolar doses of ( 2'F-ara-ddI + 2'F-ara-ddP); format: ADME, organism-based; settings: in vivo
Mus musculus [18] = assay: Bioavailability in mouse brain after intravenous administration of equimolar doses of ( 2'F-ara-ddI + 2'F-ara-ddP); format: ADME, organism-based; settings: in vivo

bioavailability [1] | AUC (Mus musculus [2]) | Vss (Mus musculus [3]) | CI (Mus musculus [4]) | half-life [5] | half-life [6] | AUC (Mus musculus [7]) | AUC (Mus musculus [8]) | AUC (Mus musculus [9]) | Vd [10] | half-life [11] | CI (Mus musculus [12]) | half-life [13] | AUC (Mus musculus [14]) | AUC (Mus musculus [15]) | Cmax [16] | AUC (Mus musculus [17]) | AUC (Mus musculus [18]) | SMILES
60.7% | 120 uM L | 2.32 L/kg | 29.3 mL/min/kg | 24 min | 47.4 min | 32.3 uM L | 153 uM L | 252 uM L | 1.12 L/kg | 25.2 min | 48.3 mL/min/kg | 39 min |  |  |  |  |  | OCC1CC(F)C(n2cnc3cncnc32)O1 (configuration not stated)
 |  | 14.5 L/kg |  |  | 257 min |  | 154 uM L |  |  |  | 48 mL/min/kg |  | 132 uM L | 47.9 uM L | 48.1 µM | 134 uM L | 48 uM L | OCC1CC(F)C(n2cnc3c(O)ncnc32)O1 (configuration not stated)
